High-throughput results: PubChem BioAssay, several laboratories
Sampled rows, rich in hits. Any-hit rate of the full collection: about 2.7%.
bovine MsrA act – activators of bovine methionine sulfoxide reductase A; hit rate 0.3% among 360,000; purified bovine MsrA, absorbance read-out; activation, % at 10.6 µM; in the data active = activation above about 7.5%;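 also: 0% = vehicle and 100% = reference activator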
sPLA2-III inh – Inhibits HGIII-sPLA2 liposome hydrolysis, primary screen | Q9NZ20 | QFRET BODIPY PC-A2 liposome hydrolysis, fluorescence | inhibition, % at 12.2 µM | hit rate 0.56% among 370,000;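 active = inhibition above mean plus 3 SD of compounds lying within the high and low control bounds, cut at about 19% in these data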;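 also: 0% = median of test compound wells and 100% = no enzyme DMSO wells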
MsrA inh – inhibits bovine methionine sulfoxide reductase A; purified bovine MsrA, absorbance read-out; inhibition, % at 15.5 µM; hit rate 0.75% among 360,000; AID 651718; in the data active = inhibition above about 4.5%;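 also: 0% = vehicle wells with enzyme and 100% = reference inhibitor wells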
Rev-erbA mod – Rev-erb alpha (human) modulation; Rev-erbα–FITC-DNA binding, fluorescence polarization, 90 min; activity, % at 10 µM; hit rate 0.79% among 370,000;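 active = activity above about 14%, limit read from the data; passing the limit was not always enough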;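 also: 0% = DMSO wells with 35 nM protein and 100% = DMSO wells with 750 nM protein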
ASAP1 inh – blocks human ASAP1-stimulated Arf1 GTP hydrolysis; GDP FP detection; inhibition, % at 16.5 µM; hit rate 0.19% among 360,000; in the data active = inhibition above about 25%;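 also: 0% = vehicle with enzyme and substrate and 100% = no enzyme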
Target sequence (Q9ULH1 325-724 limits assumed): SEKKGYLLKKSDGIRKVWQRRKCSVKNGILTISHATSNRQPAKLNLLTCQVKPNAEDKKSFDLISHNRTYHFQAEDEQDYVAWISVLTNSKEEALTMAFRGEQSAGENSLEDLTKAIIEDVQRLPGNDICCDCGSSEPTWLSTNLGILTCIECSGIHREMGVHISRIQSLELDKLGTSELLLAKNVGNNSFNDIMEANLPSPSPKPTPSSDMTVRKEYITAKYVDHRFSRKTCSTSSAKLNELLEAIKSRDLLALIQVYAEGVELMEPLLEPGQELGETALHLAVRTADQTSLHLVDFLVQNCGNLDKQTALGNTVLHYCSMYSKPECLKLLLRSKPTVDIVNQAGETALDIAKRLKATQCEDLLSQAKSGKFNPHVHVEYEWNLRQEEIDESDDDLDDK
ARFGAP1 inhibitor – inhibits rat ARF GTPase activating protein 1; Q62848; Arfgap1-stimulated ARF1 GTP hydrolysis, GDP FP detection; inhibition, % at 16.5 µM; hit rate 0.26% among 360,000; AID 651572;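 active = inhibition above a per-plate limit, mean inhibition of low control wells plus 3 SD, cut at about 25% in these data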;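 also: 0% = DMSO wells with enzyme and 100% = wells lacking Arfgap1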
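Material – truncated rat Arfgap1 GAP domain · Buffer or medium – HEPES-based buffer, pH 7.5 · Reagent – human ARF1(Δ1-17)-GTP substrate · Dosing – 16.5 µM single point, 1.26% DMSO · Schedule – GTP hydrolysis reaction 2 h at 25 °C · Technique – GDP detection by fluorescence polarization · Benchmarks – No-Arfgap1 wells (100%) versus DMSO full-reaction wells (0%) · Repeats – single replicate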
sPLA2 confirm – human GIII-sPLA2 inhibition, confirmation. shares compounds with sPLA2-III inh. recombinant hGIII-sPLA2, BODIPY PC-A2 QFRET fluorescence. inhibition, % at 12.2 µM. hit rate 34% among 2,000;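 active = mean inhibition across triplicates above the hit cutoff set in the earlier primary screen, cut at about 19% in these data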;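 also: 0% = enzyme with DMSO and 100% = DMSO wells lacking enzyme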
535nm interf – optically interferes with 535nm fluorescence in sPLA2 counter-screen; shares compounds with sPLA2-III inh; BODIPY FL product fluorescence interference, QFRET; inhibition, % at 12.2 µM; hit rate 8.5% among 2,000;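 active = average inhibition above the solvent-only control mean plus 3 SD, cut at about 6% in these data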;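 also: 0% = DMSO with substrate plus product and 100% = DMSO with substrate alone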
535nm interf DR – 535nm optical interference dose response, HGIII-sPLA2 counter-screen; shares compounds with sPLA2-III inh; BODIPY FL product fluorescence interference, cell-free; 240 tested, under 10 active; IC50, µM; AID 743455;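 active = IC50 at or below 10 µM; inactive = IC50 above 10 µM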
An asterisk follows results filed as active.

What do the screens show for `Cc1cc(C)c2nc(NNC(=O)c3ccc(S(=O)(=O)N4CCc5ccccc5C4)cc3)sc2c1`?
bovine MsrA act: -1; sPLA2-III inh: 50*; MsrA inh: 1; Rev-erbA mod: 6; ASAP1 inh: 5; ARFGAP1 inhibitor: 18; sPLA2 confirm: 36*; 535nm interf: 2

Results for O=C(c1ccc(-c2cc(O)c3ncccc3c2)cc1)N1CCNCC1 ?
bovine MsrA act: -2; sPLA2-III inh: 23*; MsrA inh: 0; Rev-erbA mod: 1; ASAP1 inh: -14; ARFGAP1 inhibitor: -8; sPLA2 confirm: -11; 535nm interf: -22

What do the screens show for `CCOc1ccccc1NC(=O)C(OC(=O)c1ccccc1O)c1ccccc1` (stereo not drawn)?
bovine MsrA act: 3; sPLA2-III inh: 22*; MsrA inh: 0; Rev-erbA mod: 2; ASAP1 inh: 13; ARFGAP1 inhibitor: -6; sPLA2 confirm: -18; 535nm interf: -11

What do the screens show for `COCCNC(=O)C1CCCN(C(=O)c2sc(-c3ccccc3)nc2C)CC1` (stereo not drawn)?
bovine MsrA act: -2; sPLA2-III inh: -2; MsrA inh: 0; Rev-erbA mod: 3; ASAP1 inh: -4; ARFGAP1 inhibitor: 4

How did O=C(Nc1ccc2ccccc2c1)C1CC2CCC1C2 (stereo not drawn) do in these assays?
sPLA2-III inh: 2; Rev-erbA mod: -1

What do the screens show for `CCCS(=O)(=O)c1c(S(=O)(=O)CCC)c2cnccn2c1C(=O)c1ccc(CC)cc1`?
bovine MsrA act: 2; sPLA2-III inh: 0; MsrA inh: 0; Rev-erbA mod: -3; ASAP1 inh: 13; ARFGAP1 inhibitor: 7

How did COc1ccc(OC)c(CN2C(=O)CSCC2(C)C(=O)Nc2c(C)cccc2C)c1 (stereo not drawn) do in these assays?
sPLA2-III inh: 3; MsrA inh: 0; Rev-erbA mod: -2; ASAP1 inh: -12; ARFGAP1 inhibitor: 2

Results for COc1cc(OC)cc(-c2sc3ccc(OC)cc3c2C#CC2(N)CCCCC2)c1 ?
bovine MsrA act: -1; sPLA2-III inh: 1; MsrA inh: 1; Rev-erbA mod: -2; ASAP1 inh: -9; ARFGAP1 inhibitor: 22

What do the screens show for `CCOC(=O)C1CCN(C(=O)C(Cc2ccc3c(c2)OCO3)NC(C)=O)CC1` (stereo not drawn)?
sPLA2-III inh: 2; Rev-erbA mod: 3

Results for Cc1cc(C)c2c(CCl)cc(=O)oc2c1 ?
bovine MsrA act: -7; sPLA2-III inh: -1; MsrA inh: 0; Rev-erbA mod: -1; ASAP1 inh: -12; ARFGAP1 inhibitor: 3

How did C/C(=N\NC(=O)c1nn(C)c(C)c1Br)c1ccc(NC(=O)c2ccccc2F)cc1 do in these assays?
bovine MsrA act: -1; sPLA2-III inh: 22*; MsrA inh: 0; Rev-erbA mod: -9; ASAP1 inh: 12; ARFGAP1 inhibitor: 3; sPLA2 confirm: -1; 535nm interf: -11

What do the screens show for `C[C@@H]1CN(C(=O)OC(C)(C)C)CCN1c1ccc(N2CC[C@H](O)C2)c(C#N)c1`?
sPLA2-III inh: 21*; MsrA inh: 1; Rev-erbA mod: 1; ASAP1 inh: 0; ARFGAP1 inhibitor: 8; sPLA2 confirm: 8; 535nm interf: -13

Results for CN(CCOc1ccc(Cl)cc1)C(=O)c1cccc(S(=O)(=O)N2CCN(c3ccccc3)CC2)c1 ?
bovine MsrA act: 0; sPLA2-III inh: -9; MsrA inh: 0; Rev-erbA mod: 3; ASAP1 inh: 3; ARFGAP1 inhibitor: -2

What do the screens show for `NC(=S)NN=C(c1ccccc1)c1ccccc1`?
bovine MsrA act: -3; sPLA2-III inh: 19*; MsrA inh: 1; Rev-erbA mod: 3; ASAP1 inh: -4; ARFGAP1 inhibitor: -4; sPLA2 confirm: 22*; 535nm interf: -4

Results for CCCCC(=O)NC(c1ccccc1OC)c1ccc2cccnc2c1O (stereo not drawn) ?
bovine MsrA act: -9; sPLA2-III inh: 31*; MsrA inh: 1; Rev-erbA mod: 5; ASAP1 inh: -4; ARFGAP1 inhibitor: -8; sPLA2 confirm: 28*; 535nm interf: -11; 535nm interf DR: >122
